High-throughput results: PubChem BioAssay, several laboratories
An excerpt weighted towards active compounds, which were near 0.81% of everything screened.
TNAP act hiacc: TNAP activators at high phosphate acceptor level, primary screen, biochemical, luminescence, uHTS. purified TNAP, CDP-star luminescence, 1 M DEA, 30 min; active compounds read high; 0 = EDTA background, 1 = DMSO-only activity. activation factor at 20 µM. Alkaline phosphatase, tissue-nonspecific isozyme (Homo sapiens), P05186. 200,000 tested, under 10 active;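 active = activation factor at least 2 at 20 µM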
Target sequence (P05186 whole entry, looked up): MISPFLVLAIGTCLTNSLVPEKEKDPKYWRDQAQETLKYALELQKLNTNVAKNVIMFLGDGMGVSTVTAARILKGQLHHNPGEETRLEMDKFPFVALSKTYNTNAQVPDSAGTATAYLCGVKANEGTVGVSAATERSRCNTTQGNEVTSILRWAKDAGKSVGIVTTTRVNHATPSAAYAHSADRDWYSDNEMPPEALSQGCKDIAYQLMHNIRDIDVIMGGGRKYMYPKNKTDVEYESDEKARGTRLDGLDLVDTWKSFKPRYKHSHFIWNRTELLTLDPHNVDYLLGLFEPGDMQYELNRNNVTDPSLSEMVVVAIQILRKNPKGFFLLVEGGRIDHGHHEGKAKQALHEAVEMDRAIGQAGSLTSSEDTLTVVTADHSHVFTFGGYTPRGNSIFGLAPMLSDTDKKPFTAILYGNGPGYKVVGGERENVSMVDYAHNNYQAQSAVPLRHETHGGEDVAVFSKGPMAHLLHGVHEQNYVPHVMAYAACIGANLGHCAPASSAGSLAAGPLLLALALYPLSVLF
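Test system – human TNAP · Doses – 20 µM single point · Incubation – 30 min, room temperature · Signal – luminescent substrate turnover signal · Read-out basis – activation factor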
TNAP inh hiacc: human TNAP enzyme inhibitors, primary screen, biochemical, luminescent, high phosphate acceptor level, uHTS; purified TNAP, CDP-star luminescence, 1 M DEA; 200,000 compounds, 0.03% hits; inhibition, % at 20 µM; Alkaline phosphatase, tissue-nonspecific isozyme (Homo sapiens), P05186;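 active = over 50% inhibition of tissue-nonspecific alkaline phosphatase at 20 µM in the single-dose screen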;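 also: plate controls were DMSO wells for no effect and EDTA-quenched wells as full inhibition for full effect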
zVAD death inh: inhibitors of zVAD-triggered necroptosis, primary screen, L929 cells; viability rescue, % at 10 µM; L929 zVAD necroptosis rescue, ATP luminescence, 24 h; with zVAD 60 µM; 220,000 compounds, 0.38% hits;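 active = activation, scaled between plate controls, above about 75%, limit read from the data; inactive = activation under that limit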;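 also: 0% = zVAD with DMSO and 100% = DMSO alone without zVAD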
TNAP inh noacc: human TNAP enzyme inhibitors, primary screen, biochemical, luminescent, no phosphate acceptor, uHTS; inhibition, % at 20 µM; Alkaline phosphatase, tissue-nonspecific isozyme (Homo sapiens), P05186; 200,000 compounds, 0.26% hits; purified TNAP, CDP-star luminescence, 30 min;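 active = tissue-nonspecific alkaline phosphatase inhibition above about 50% at 20 µM in the single-dose screen, limit read from the data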;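 also: 0% = DMSO negative control and 100% = EDTA positive control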
sdo1 growth: growth rescue of sdo1-depleted yeast, primary screen, S. cerevisiae, bone marrow failure model; 140,000 compounds, 0.21% hits; AID 817, 2007; z-score at 10 µM; S. cerevisiae sdo1-depleted JHY4D growth rescue, OD600 30 h; active compounds read high; pdr5 snq2 efflux-pump mutant strain;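 active = z-score above 3 at both the 24 hr and the 30 hr optical density reads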;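 also: z-score against mean and SD of all compound wells on the same plate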
TNF necrop inh: inhibitors of TNF-alpha triggered necroptosis, primary screen, cell-based, Jurkat FADD-/-, single concentration; Jurkat FADD-/- TNF necroptosis rescue, ATP luminescence, 24 h; 0 = TNF only, 100 = no-TNF cells; activation (protection from cell death), % at 10 µM; 220,000 compounds, 0.068% hits; AID 463075, 2010;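 active = activation, meaning protection from cell death, of at least 50% relative to plate controls; inactive = activation below 50%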;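 also: necroptosis triggered by 40 ng/mL TNF-alpha added together with compound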
zVAD necrop conf: inhibitors of zVAD-triggered necroptosis in L929, confirmation, L929 cells, duplicate runs; shares compounds with zVAD death inh; L929 zVAD-induced necroptosis rescue, ATP luminescence, 24 h; activation (protection from necroptosis), % at 10 µM; 760 compounds, 16% hits;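 active = mean protection from necroptosis of at least 50% over duplicate tests; inactive = mean protection below 50%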;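 also: 0% = cells with zVAD alone and 100% = vehicle cells without zVAD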
* hit, by the source's call; · = no result shown.

SMILES	TNAP act hiacc	TNAP inh hiacc	zVAD death inh	TNAP inh noacc	sdo1 growth	TNF necrop inh	zVAD necrop conf
COP1(=O)C=C[C@H](N(Cc2ccccc2)S(=O)(=O)c2ccccc2[N+](=O)[O-])[C@@H](C)O1 (stereo partly specified)	·	·	0	·	·	0	·
COc1ccc2c(c1)c(CC(=O)Nc1cccc(S(N)(=O)=O)c1)c(C)n2C(=O)c1ccc(Cl)cc1	·	·	0	·	·	0	·
Cc1ccc(-c2cc(C(=O)N/N=C/C=C/c3ccccc3)n[nH]2)s1	1.1	-5	3	33	-0.93	4	·
CCOc1ccccc1NC(=O)Nc1ccccn1	·	·	79*	·	·	-1	3
Cn1cnnc1SC(C(=O)Nc1cc(Cl)cc(Cl)c1)c1ccccc1 (stereo unspecified)	1	3	0	-11	-0.6	0	·
C(=N\Nc1nc2ccccc2[nH]1)/c1ccccc1	1	-3	84*	-6	·	13	7
CCC(=O)n1nc(-c2cccnc2)nc1NCc1ccc(F)cc1	1	2	72	20	·	2	·
CCC(=O)Nc1cccc(C(=O)Nc2nccs2)c1	1	-4	86*	-12	·	9	20
Nc1ccc(-n2cnc3cc([N+](=O)[O-])ccc32)cc1	1	0	78*	-7	0.01	0	42
COc1cc(/C=N/NC(=O)c2sc(N)c(C#N)c2C)cc(Br)c1O	1.1	-5	99*	-1	1.1	5	39
CC(C)Cn1c(=O)[nH]c(=O)c2c(C(F)(F)F)cc(-c3ccccc3)nc21	·	·	0	·	·	-3	·
N#C/C(=C(/O)COC(=O)CCc1ccc(S(=O)(=O)N2CCOCC2)cc1)c1nc2ccccc2[nH]1	1	-3	78*	-16	-0.59	9	13
Clc1ccc(COn2ccnc2)cc1Cl	1	-1	88*	-9	·	88*	92*
CC(=O)Nc1ccc(C(=O)OCC(=O)NC(=O)NC2CCCCC2)cc1	1	-3	80*	-19	-0.59	-2	43
Cn1nnnc1SCc1ccc(Cl)cc1	1	-3	83*	-12	·	32	8
COCCn1c(=NC(=O)/C=C/c2ccccc2)sc2cc(NC(C)=O)ccc21	1	0	81*	-10	0.28	-4	7
CSc1ncccc1C(=O)NC(C)C1CC2CCC1C2 (stereo unspecified)	1.1	-6	2	-10	·	1	·
C/C(=N/NC(=O)C(=O)N/N=C(/C)c1ccccc1)c1ccccc1	1	-1	1	-58	·	1	·
CC(CCc1ccccc1)NC(=O)C1CCN(S(=O)(=O)N2CCOCC2)CC1 (stereo unspecified)	1	0	·	-2	-0.04	3	·
O=C(NCCCc1ccccc1)c1cccc([N+](=O)[O-])c1	1	-1	0	-6	-0.15	3	·
O=C(CSc1nnc(Nc2ccccc2)s1)Nc1cccc(S(=O)(=O)N2CCCCC2)c1	1	-1	1	-47	-0.63	-1	·
CC(C)(C)n1nc(-c2ccc(F)cc2)c2c(N)ncnc21	1	1	79*	-5	-2.7	3	41
CC(=O)c1cc(C#N)c(Oc2ccc(Cl)cc2Cl)nc1C	·	·	0	·	·	-6	·
COc1ccc(C(=O)Nc2ncc(C)s2)cc1S(=O)(=O)N1CCCC1	1	-4	89*	-8	·	13	2
O=C1CNC(=S)N1CCc1ccc(Cl)cc1	·	·	83*	·	·	21	35
SMILES	TNAP act hiacc	TNAP inh hiacc	zVAD death inh	TNAP inh noacc	sdo1 growth	TNF necrop inh	zVAD necrop conf
O=C(Cc1ccc(Cl)cc1Cl)OCC(=O)N1CCN(C(=O)c2ccco2)CC1	1	-2	76*	-5	·	0	3
CCOC(=O)C1C(=O)NC(SCC(=O)Nc2nccs2)=C(C#N)C1c1ccccc1OCC (stereo unspecified)	1	-3	88*	-9	-0.56	16	67*
N#Cc1c2n(c(=S)n(-c3ccc(F)cc3)c1=O)CCCCC2	1	-2	0	-12	·	0	·
COc1ccccc1-c1nnc(SCc2ccccn2)n1C	1.1	-9	0	-10	0.59	-2	·
CCn1c(NN)nc2sc3c(c2c1=O)CCC3	1	0	-1	-6	-0.11	-1	·
CC1CCN(CC(=O)Nc2ccc(Cl)cc2[N+](=O)[O-])CC1	1	-4	7	-8	·	1	·
NC/C(=N\O)c1ccc(Cl)cc1Cl	1	-4	0	-4	0.03	0	·
COc1ccc(S(=O)(=O)NCCC(=O)NC2CCCCCCC2)cc1	1	0	81*	-7	-0.83	0	21
COCCNC(=O)C(c1c[nH]c2ccccc12)N(C(=O)c1snc(C(N)=O)c1N)c1cccc(OC)c1 (stereo unspecified)	1.1	-7	0	-18	·	-2	·
CC1(C(=O)OCC(=O)Nc2ccc3ccccc3c2)CC1(Cl)Cl (stereo unspecified)	1	-1	78*	-14	·	3	2
Nn1cnn(Cc2ccccc2)c1=S	1	-2	88*	-9	1.6	6	32
CC(C)CN(C)C(=O)CCc1nnc(Cc2ccc(-c3ccccc3)cc2)o1	1	-4	0	-8	·	1	·
O=C1CSCN1c1ccc(Cl)cc1	1	-2	2	-4	·	1	·
O=C(/C=C/c1cn(CC(O)CN2CCOCC2)c2ccccc12)c1cccs1 (stereo unspecified)	·	·	-1	·	·	2	·
COc1ccc(NC(=O)Nc2cc(C)cc(C)c2)cn1	·	·	5	·	·	4	·
COC(=O)c1cc2n(n1)CCN(Cc1ccccc1Cl)C2=O	1	-1	0	-4	-0.07	-2	·
Oc1ccccc1N=Cc1ccc[nH]1	1	-2	97*	-29	-1.5	8	7
O=C(/C=C/c1ccco1)N(Cc1ccc(Cl)cc1)C1CCS(=O)(=O)C1 (stereo unspecified)	·	·	0	·	·	-1	·
O=C(c1cnc(Cl)c(Cl)c1)N1CCC(Cc2ccccc2)CC1	1.1	-7	1	-16	·	1	·
Cn1cccc1C(=O)C(=O)Nc1ccc(F)c(F)c1	1	-2	2	-11	·	1	·
Cn1nc(C(C)(C)C)cc1NC(=O)Nc1ccc(Cl)cc1	·	·	82*	·	·	6	55*
